# What was measured:
# [1] = biological target: T1, Integrin alpha-IIb/beta-3 (Homo sapiens, UniProt P05106+P08514); assay: Inhibition of [125I]fibrinogen binding to human Fibrinogen Receptor.; assay type: protein-complex assay
# Target sequence in this assay (P05106 27-788 limits assumed): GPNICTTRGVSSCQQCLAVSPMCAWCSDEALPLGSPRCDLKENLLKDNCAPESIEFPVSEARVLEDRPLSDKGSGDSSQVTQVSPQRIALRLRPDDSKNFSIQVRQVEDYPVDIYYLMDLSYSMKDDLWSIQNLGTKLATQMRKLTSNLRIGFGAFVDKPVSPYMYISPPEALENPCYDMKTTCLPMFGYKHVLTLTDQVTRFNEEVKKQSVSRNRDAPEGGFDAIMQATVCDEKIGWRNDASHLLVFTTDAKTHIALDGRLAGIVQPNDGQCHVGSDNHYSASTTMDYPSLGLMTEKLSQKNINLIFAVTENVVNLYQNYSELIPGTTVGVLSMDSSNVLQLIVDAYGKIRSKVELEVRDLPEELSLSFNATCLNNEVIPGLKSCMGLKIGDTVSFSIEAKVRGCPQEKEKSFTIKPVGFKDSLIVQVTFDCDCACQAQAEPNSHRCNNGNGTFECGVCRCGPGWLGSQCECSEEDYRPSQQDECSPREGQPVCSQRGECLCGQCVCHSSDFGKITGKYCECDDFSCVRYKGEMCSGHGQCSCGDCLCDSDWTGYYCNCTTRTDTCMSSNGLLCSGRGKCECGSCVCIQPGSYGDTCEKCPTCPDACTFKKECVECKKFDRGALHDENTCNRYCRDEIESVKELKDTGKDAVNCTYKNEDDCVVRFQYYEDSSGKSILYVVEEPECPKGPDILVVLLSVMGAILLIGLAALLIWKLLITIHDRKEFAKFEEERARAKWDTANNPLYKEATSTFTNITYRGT
# Target sequence in this assay (P08514 32-887 limits assumed): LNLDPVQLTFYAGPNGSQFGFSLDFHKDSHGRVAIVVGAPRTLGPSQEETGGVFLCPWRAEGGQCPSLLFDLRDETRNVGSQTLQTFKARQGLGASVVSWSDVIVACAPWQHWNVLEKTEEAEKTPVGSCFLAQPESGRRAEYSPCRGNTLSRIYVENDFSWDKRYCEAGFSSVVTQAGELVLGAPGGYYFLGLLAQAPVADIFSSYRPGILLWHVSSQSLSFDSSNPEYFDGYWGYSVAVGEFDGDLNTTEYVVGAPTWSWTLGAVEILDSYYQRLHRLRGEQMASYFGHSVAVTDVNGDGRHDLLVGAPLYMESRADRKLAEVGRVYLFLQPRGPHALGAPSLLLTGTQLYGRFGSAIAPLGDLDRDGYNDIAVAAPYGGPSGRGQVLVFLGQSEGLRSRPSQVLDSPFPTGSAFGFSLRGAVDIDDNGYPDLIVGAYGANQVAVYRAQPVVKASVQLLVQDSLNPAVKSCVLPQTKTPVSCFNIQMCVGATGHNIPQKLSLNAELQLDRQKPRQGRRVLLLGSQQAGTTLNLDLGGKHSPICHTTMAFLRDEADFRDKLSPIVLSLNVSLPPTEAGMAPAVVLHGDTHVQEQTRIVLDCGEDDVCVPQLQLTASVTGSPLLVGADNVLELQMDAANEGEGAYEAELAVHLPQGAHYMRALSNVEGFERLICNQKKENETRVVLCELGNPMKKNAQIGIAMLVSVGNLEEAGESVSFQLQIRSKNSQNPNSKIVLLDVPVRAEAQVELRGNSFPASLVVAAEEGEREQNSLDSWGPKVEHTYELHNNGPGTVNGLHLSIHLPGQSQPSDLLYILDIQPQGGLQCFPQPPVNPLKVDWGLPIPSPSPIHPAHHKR
# Target sequence in this assay (P08514 891-1039 limits assumed): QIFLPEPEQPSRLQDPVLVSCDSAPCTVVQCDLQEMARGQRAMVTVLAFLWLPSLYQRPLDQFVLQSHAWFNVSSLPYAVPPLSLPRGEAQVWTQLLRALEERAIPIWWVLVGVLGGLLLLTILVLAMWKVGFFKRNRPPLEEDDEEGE
# [2] = biological target: T1, Integrin alpha-IIb/beta-3; assay: Inhibition of [125I]fibrinogen binding to human Fibrinogen Receptor at 50 uM; assay type: protein-complex assay
# In short: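 Human PRP with aspirin (50 μM, 37 °C, 20 min), pH 6.5, PGE1 0.9 μM; platelets gel-filtered, 1×10^8 per tube, thrombin-activated 2 min at room temperature, then hirudin. Compound plus [125I]fibrinogen (0.1 μM final) 10 min room temperature; platelets spun through silicone oil and pellet counted. Nonspecific binding with 4 mg/mL unlabeled fibrinogen; triplicates; % inhibition of specific binding vs fibrinogen alone.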
# [3] = biological target: T1, Integrin alpha-IIb/beta-3; assay: Inhibition of thrombin-induced platelet aggregation at 50 uM; assay type: functional
# [4] = In vitro inhibition of thrombin-induced platelet aggregation.; assay type: functional; details: Homo sapiens
Structure (SMILES),IC50 [1],inhibition [2],inhibition [3],IC50 [4]
CCN(CC)CCCNC(=O)c1cnn(-c2nc(-c3cccc(C(F)(F)F)c3)cs2)c1C(F)(F)F,4.1 µM,,,
CCN(CC)CCCCCCCNC(=O)c1cnn(-c2nc(-c3cccc(C(F)(F)F)c3)cs2)c1C(F)(F)F,,0%,35%,
NCCNC(=O)c1cnn(-c2nc(-c3cccc(C(F)(F)F)c3)cs2)c1C(F)(F)F,,44%,,
CCCNCCCNC(=O)c1cnn(-c2nc(-c3cccc(C(F)(F)F)c3)cs2)c1C(F)(F)F,10 µM,,,14.3 µM
NCCCCNC(=O)c1cnn(-c2nc(-c3cccc(C(F)(F)F)c3)cs2)c1C(F)(F)F,18.3 µM,,,4.8 µM
O=C(NCCCN1CCCC1=O)c1cnn(-c2nc(-c3cccc(C(F)(F)F)c3)cs2)c1C(F)(F)F,,0%,0%,
N=C(N)CCCNC(=O)c1cnn(-c2nc(-c3cccc(C(F)(F)F)c3)cs2)c1C(F)(F)F,23 µM,,,13 µM
CCN(CC)CCCNC(=O)c1cnn(-c2nc(-c3ccccc3)cs2)c1C(F)(F)F,50 µM,,,30 µM
N=C(N)NCCCNC(=O)c1cnn(-c2nc(-c3cccc(C(F)(F)F)c3)cs2)c1C(F)(F)F,17.5 µM,,,11.8 µM
O=C(NCCCN1CCCCC1)c1cnn(-c2nc(-c3cccc(C(F)(F)F)c3)cs2)c1C(F)(F)F,30 µM,,,10.9 µM
COc1ccc(CCNC(=O)C(CC(=O)O)NC(=O)CCCCCCCN=C(N)N)cc1 (centres undefined),9 µM,,,7.9 µM
CC(=O)Oc1ccccc1C(=O)O [ASPIRIN],,,,> 100 µM
CCN(CC)CCCNC(=O)c1cnn(-c2nc(-c3ccc(OC)cc3)cs2)c1C(F)(F)F,,57%,,12.5 µM
CCN(CC)CCCNC(=O)c1cnn(-c2nc(-c3ccc(C(F)(F)F)cc3)cs2)c1C(F)(F)F,40 µM,,,9.1 µM
CCN(CC)CCCNC(=O)c1cnn(-c2nc(-c3cccc(C(F)(F)F)c3)c(Br)s2)c1C(F)(F)F,1.3 µM,,,2.7 µM
CC(C)NCCCNC(=O)c1cnn(-c2nc(-c3cccc(C(F)(F)F)c3)cs2)c1C(F)(F)F,11.2 µM,,,6.7 µM
O=C(NCCCNc1ccccc1)c1cnn(-c2nc(-c3cccc(C(F)(F)F)c3)cs2)c1C(F)(F)F,,0%,18%,
CCN(CC)CCCNC(=O)c1cnn(-c2nc(-c3cccc(C(F)(F)F)c3)c(C(=O)O)s2)c1C(F)(F)F,,,30%,
NCCCCCNC(=O)c1cnn(-c2nc(-c3cccc(C(F)(F)F)c3)cs2)c1C(F)(F)F,,61%,,11.5 µM
CCN(CC)CCCNC(=O)c1cnn(-c2nc(-c3ccc(C)cc3)cs2)c1C(F)(F)F,70 µM,,,8.2 µM
CN(C)/C=N/CCCNC(=O)c1cnn(-c2nc(-c3cccc(C(F)(F)F)c3)cs2)c1C(F)(F)F,15.6 µM,,,13.7 µM
N=C(N)NCCC[C@H](N)C(=O)NCC(=O)N[C@@H](CC(=O)O)C(=O)N[C@@H](CO)C(=O)O,,,,30 µM
NCCCNC(=O)c1cnn(-c2nc(-c3cccc(C(F)(F)F)c3)cs2)c1C(F)(F)F,12.3 µM,,,14 µM
O=C(NCCCn1ccnc1)c1cnn(-c2nc(-c3cccc(C(F)(F)F)c3)cs2)c1C(F)(F)F,,0%,33%,
O=C(NCCCNC1CCCCC1)c1cnn(-c2nc(-c3cccc(C(F)(F)F)c3)cs2)c1C(F)(F)F,25 µM,,,6.1 µM
CCN(CC)CCCNC(=O)c1cnn(-c2nc(-c3cccc(C)c3)cs2)c1C(F)(F)F,50 µM,,,25 µM
CCN(CC)CCCNC(=O)c1cnn(-c2nc(-c3ccc(Cl)cc3)cs2)c1C(F)(F)F,45 µM,,,6.8 µM
